UPR XBP1 act = adaptive UPR (XBP1) activation | CHO-XBP1 luciferase reporter, IRE1-XBP1 UPR activation, luminescence; percent of tunicamycin response, DMSO as zero | activation, % at 20 µM | hit rate 0.33% among 330,000 | AID 463104;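 active = versus positive control, 20 µM dose yields 30% or more activation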
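Assay system: CHO-XBP1 luciferase reporter cells; Schedule: 6 h treatment, 37 °C; Detection: glow luminescence from Steady-Glo reagent; Benchmarks: high control tunicamycin 10 µg/mL final, low control DMSO vehicle only.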
iPSC survival up = increases survival of single human iPS cells | survival enhancement, % at 20 µM | hiPSC single-cell survival, ATPlite luminescence; 100% = ROCK inhibitor wells, 0% = DMSO | hit rate 0.044% among 360,000; in the data active = survival enhancement above about 18%;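 also: cells exposed to compounds for 16 hours before the ATP read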
Cardio protect = modulators protecting cardiomyocytes from myocardial damage; H9c2 cardiomyocytes, H2O2 injury protection, ATPLite, 2 h; protection from H2O2 cell death, % at 20 µM; hit rate 0.63% among 360,000; AID 588492;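 active = compounds giving at least 50% protection of heart cells from peroxide-induced death in the single-dose screen, raw or plate-pattern-corrected value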
CHOP inh = CHOP inhibition in unfolded protein response. AID 2732. inhibition, % at 10 µM. CHO-K1 CHOP-promoter luciferase, tunicamycin-induced, 15-18 h. hit rate 3.8% among 220,000;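 active = compounds that reduced the stress-induced luciferase reporter signal by more than about 70% of percent inhibition, limit read from the data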
CHOP UPR activ = apoptotic UPR (CHOP) activation | CHO-CHOP luciferase reporter, luminescence; percent of tunicamycin response over DMSO baseline | activation, % at 10 µM | hit rate 0.34% among 330,000;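 active = at 10 µM dose, activation of 40% or more, normalized to positive control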
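Assay system: CHO cells with stable CHOP pathway luciferase reporter; Buffer or medium: F12 plus 10% serum; Times: 16-18 h cell attachment, then 6 h compound exposure, 37 °C; Signal: luciferase luminescence; Read-out basis: percent activation relative to tunicamycin control; Control set: tunicamycin high control, DMSO low control.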
Of the large screens only hits and unclear results are named; the others gave an inactive call. Many of the other results were omitted from the sample, so hits are more common in it than they were.

COc1ccc(CCC(C)Nc2cccc(C)c2)cc1 (stereo not given)	CHOP inh 82
Cc1ccc(C)c(Cn2c(=O)n(CCC(=O)NCc3ccco3)c(=O)c3ccccc32)c1	CHOP inh 83
Cc1nc(SCC(=O)NCc2ccccc2)c2oc3ccccc3c2n1	CHOP inh 72.3
CC1CN=C(c2cccn2Cc2ccc(F)cc2Cl)O1 (stereo not given)	CHOP inh 72
CCc1ccc(C(O)c2ncc(-c3ccc(Cl)cc3)[nH]2)cc1 (stereo not given)	none (no result: UPR XBP1 act, CHOP inh, CHOP UPR activ)
COc1cccc(N(C(=O)Cn2nnc(-c3ccc(Cl)cc3)n2)C(C(=O)NCC2CCCO2)c2ccc(C)cc2)c1 (stereo not given)	CHOP inh 80.4
CN(CCc1ccccn1)S(=O)(=O)c1ccc(F)cc1	none
COc1ccc(S(=O)(=O)Nc2ccc3ccccc3c2)cc1C	CHOP inh 89
CCN1CCN(C(=S)Nc2ccc3nc(N4CCN(CC)CC4)cc(C)c3c2)CC1	none
O=C1/C(=C\c2cccnc2)CCc2ccccc21	none
CC(=O)Oc1ccc2c(=O)c(Oc3ccccc3)c(C)oc2c1OC(C)=O	Cardio protect 64.6
O=C(CSc1nc2ccccc2[nH]1)Nc1nc(-c2ccc(Br)cc2)cs1	CHOP inh 77
Cc1nc(SCC(=O)O)c2oc3ccccc3c2n1	none
C/C(=N\N=C(c1ccccc1)c1ccccc1)c1cccs1	none
CC1CCN(c2ncnc3c2cnn3Cc2ccc(Cl)cc2)CC1	CHOP inh 73.0
Cc1ccc(C)c(Cn2c(=O)n(CCCC(=O)NCc3ccco3)c(=O)c3ccccc32)c1	none
CC1=NNC(=O)/C1=C\c1cn(-c2ccccc2)nc1-c1cccs1	CHOP inh 110.0
Clc1ccc(-c2noc(CSc3nnc(Cc4cccs4)n3-c3ccccc3)n2)cc1	CHOP inh 81.0
Cc1ccc(OCCCC(=O)Nc2ccc(Br)cc2)cc1	CHOP inh 74
C/C(=N\NC(=O)c1nnn(-c2nonc2N)c1CN(C)c1ccccc1)c1ccccc1O	Cardio protect 57 (no result: CHOP inh)
O=C(CCc1nc2ccccc2c(=O)[nH]1)OCc1cccc(C(F)(F)F)c1	none
CCCCOC(=O)CSc1nnc(-c2ccc(Cl)cc2Cl)o1	CHOP inh 70.8
Cc1ccc(-c2nc(-c3cccnc3)no2)c(C)c1	CHOP inh 73
COc1ccc(NC(=O)COC(=O)C23CCC(=O)N2c2ccccc2S3)cc1 (stereo not given)	none
COc1cccc(-c2nc(-c3ccccc3)nc(N3CCN(C)CC3)c2C#N)c1	CHOP inh 77.0
CCOC(=O)C1(C)CCCN(C(=O)c2c(-c3ccccc3)noc2C)C1 (stereo not given)	none (no result: UPR XBP1 act, CHOP inh, CHOP UPR activ)
CC(=O)Nc1cc2nn(-c3ccccc3)nc2cc1C	none (no result: CHOP inh)
CCS(=O)(=O)N1CCC2(CC1)OCCN2S(=O)(=O)c1ccccc1	none (no result: UPR XBP1 act, CHOP inh, CHOP UPR activ)
O=C1c2ccccc2C(=O)C2OC12 (stereo not given)	CHOP UPR activ 66 (no result: iPSC survival up, Cardio protect, CHOP inh)
Cc1ccc(C(=O)NNC(=O)CSc2nc(N)cc(N)n2)cc1	none
COc1ccc(OC)c(NC(=O)CSc2nc3n[nH]c(C)c3c(=N)n2-c2cccc(Cl)c2C)c1	none (no result: CHOP inh)
CCN(CC)C(=O)N1c2ccccc2CC(N(CC)CC)c2ccccc21 (stereo not given)	CHOP inh 84.8
CC1CC(C)CN(C(=O)c2ccc3c(c2)N(Cc2ccccc2)CCS3)C1 (stereo not given)	CHOP inh 73
O=c1ccc(/C=C/c2ccccc2)nn1Cc1ccc(F)cc1	CHOP inh 80
O=C(CN1CCN(S(=O)(=O)c2ccc(F)cc2)CC1)c1ccc(O)c(O)c1	none
COc1ccc(OCc2cc(=O)[nH]c3ccccc23)cc1	none (no result: CHOP inh)
Cc1ccc(N=Nc2c(N)[nH]n3c(=O)cc(-c4ccccc4)nc23)cc1	CHOP inh 75.4
Cc1cccc(N(C(=O)C(F)(F)F)C(C(=O)NC2CCCCC2)c2cccs2)c1 (stereo not given)	none
CC(CCC(=O)NN)C1CCC2C3CCC4CC(O)CCC4(C)C3CCC12C (stereo not given)	none (no result: UPR XBP1 act, CHOP inh, CHOP UPR activ)
O=C(/C=C/c1c(F)cccc1Cl)Nc1ncccn1	none
CCOc1ccc(NS(=O)(=O)c2cc(OC)ccc2OC)cc1	none
COCCCN1C(=O)C(CC(=O)NC2CC2)CC(C(=O)N(C(C)C)C(C)C)=C1C (stereo not given)	none (no result: UPR XBP1 act, CHOP inh, CHOP UPR activ)
COc1ccccc1NS(=O)(=O)c1cccc(C(=O)N/N=C/c2ccc([N+](=O)[O-])o2)c1	none (no result: CHOP inh)
CCOC(=O)/C(=N\Nc1ccccc1Cl)N1CC(C)OC(C)C1 (stereo not given)	CHOP inh 70
COCCn1c(=NC(=O)c2cc(Cl)sc2Cl)sc2cc(S(N)(=O)=O)ccc21	CHOP inh 81.4
Cc1[nH]c2ccccc2c1/C=N/NC(=O)c1cc(-c2ccccc2)n[nH]1	Cardio protect 55.4
Cc1ccc(Nc2nc(N)[nH]c(=O)c2N=O)cc1	Cardio protect 51.9
N#C/C(=C\c1ccc(OCc2ccc(C(=O)O)cc2)cc1)C(=O)N1CCOCC1	CHOP inh 81.8
COc1ccc(CN(C)C(=O)/C=C/[C@H]2O[C@@H](n3cc(C)c(=O)[nH]c3=O)C[C@@H]2O)cc1OC	none (no result: UPR XBP1 act, CHOP inh, CHOP UPR activ)
O=C(Nc1cccc(C(F)(F)F)c1)c1csc([C@@H]2O[C@H](CO)[C@@H](O)[C@H]2O)n1	none (no result: UPR XBP1 act, CHOP inh, CHOP UPR activ)
CCN(CC)C(=O)C1=C(C)N(CCCN2CCCC2=O)C(=O)C(CC(=O)NC2CCCCC2)C1 (stereo not given)	none (no result: UPR XBP1 act, CHOP inh, CHOP UPR activ)
CCOc1ccc(OCCCC(=O)N(CC)CC(=O)Nc2c(F)cccc2F)cc1	none (no result: CHOP inh)
CN(C)c1ccc(-c2ccnc3c2CC(C)(C(=O)NCC2CCOCC2)O3)cc1 (stereo not given)	none (no result: UPR XBP1 act, CHOP inh, CHOP UPR activ)
O=[N+]([O-])c1ccc(S(=O)(=O)Nc2ccc(-c3csc(-c4ccccc4)n3)cc2)cc1	none (no result: iPSC survival up, Cardio protect)
O=C(Nc1ccc(Br)cc1F)c1nc[nH]c1C(=O)N1CCc2ccccc2C1	none (no result: UPR XBP1 act, CHOP inh, CHOP UPR activ)

From PubChem BioAssay
